In ChEMBL document CHEMBL4196081, “Synthesis and antimycobacterial activity of 1-(β-d-Ribofuranosyl)-4-coumarinyloxymethyl- / -coumarinyl-1,2,3-triazole” (Eur J Med Chem, 2018):
Converted amounts (≈) assume the structure as drawn. The source made the active and inactive calls. The calls are words filed in the database; no cut-off is given here.

Columns and labels:
[1] = tested on: Mycobacterium tuberculosis; test: Antimycobacterial activity against Mycobacterium tuberculosis H37Rv after 10 days by MABA; type: functional; settings: 240 h
How it was run: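 MABA in 7H9 medium: log-phase culture passed through 8 µm filter, density set by OD600 and McFarland standards, 1 × 10^6 cells per well with drug dilutions; aerobic incubation 37 °C 10 days, then 0.02 % resazurin, overnight 37 °C. MIC = lowest concentration preventing blue-to-pink change. Triplicate; medium+inoculum and medium-only controls.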

[2] = Cytotoxicity against human THP1 cells assessed as cell viability at 150 ug/ml after 24 hrs by MTT assay relative to control; type: cell-based; settings: THP-1 cells, read-out: Activity
How it was run: (§1)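 THP-1 cells (human monocytic line) seeded at 10^4 per well and adhered with phorbol myristate acetate (20 ng/mL). Then given fresh RPMI with 10% foetal calf serum and 2 mM L-glutamine, plus compound by serial double dilution (4.68–150 µg/mL), with DMSO and no-DMSO controls. Incubated 24 or 48 h at 37 °C, 5% CO2. MTT added for 4 h, formazan dissolved in DMSO, A540 read, percentage survival calculated.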

[3] = tested on: Mycobacterium tuberculosis; test: Antimycobacterial activity against Mycobacterium tuberculosis H37Rv assessed as cells with vacuole formation at 4.15 uM after 30 mins by TEM analysis; type: functional, organism-based
[4] = Cytotoxicity against human THP1 cells assessed as cell viability at 37.48 ug/ml after 24 hrs by MTT assay relative to control; type: cell-based; settings: THP-1 cells, read-out: Activity; how it was run: as §1
[5] = Cytotoxicity against human THP1 cells assessed as cell viability at 9.36 ug/ml after 48 hrs by MTT assay relative to control; type: cell-based; settings: THP-1 cells, read-out: Activity; how it was run: as §1
[6] = Cytotoxicity against human THP1 cells assessed as cell viability at 150 ug/ml after 48 hrs by MTT assay relative to control; type: cell-based; settings: THP-1 cells, read-out: Activity; how it was run: as §1
[7] = Selectivity index, ratio of IC50 for cytotoxicity against human THP1 cells to MIC for Mycobacterium tuberculosis H37Rv; type: toxicity, cell-based; settings: THP-1 cells, read-out: Selectivity Index
How it was run: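 THP-1 cells, 10^4/well, adhered with PMA 20 ng/mL, in RPMI with 10 % FCS and 2 mM L-glutamine; exposed to 4.68–150 µg/mL for 24 and 48 h at 37 °C, 5 % CO2; MTT 4 h, formazan in DMSO, A540. Index = THP-1 IC50 divided by H37Rv MABA MIC.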

[8] = tested on: Mycobacterium tuberculosis; test: Bactericidal activity against Mycobacterium tuberculosis H37Rv after 4 weeks by MABA; type: functional; settings: 672 h
[9] = Cytotoxicity against human THP1 cells assessed as cell viability at 4.68 ug/ml after 24 hrs by MTT assay relative to control; type: cell-based; settings: THP-1 cells, read-out: Activity; how it was run: as §1
[10] = Cytotoxicity against human THP1 cells assessed as cell viability at 18.72 ug/ml after 48 hrs by MTT assay relative to control; type: cell-based; settings: THP-1 cells, read-out: Activity; how it was run: as §1
[11] = tested on: Mycobacterium tuberculosis; test: Antimycobacterial activity against MDR Mycobacterium tuberculosis isolate 591 after 15 days by MABA; type: functional; settings: isolate 591, 360 h
How it was run: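 MABA in 7H9 medium on MDR clinical isolate 591: filtered single-cell suspension, 1 × 10^6 cells per well with drug dilutions, aerobic 37 °C; 0.02 % resazurin added on day 15, overnight 37 °C. MIC = lowest concentration preventing blue-to-pink change. Triplicate; medium+inoculum and medium-only controls.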

[12] = tested on: Mycobacterium tuberculosis; test: Antimycobacterial activity against Mycobacterium tuberculosis H37Rv assessed as induction of cell wall disintegration at 4.15 uM after 30 mins by TEM analysis; type: functional, organism-based
[13] = tested on: Mycobacterium tuberculosis; test: Ratio of MBC to MIC for MDR Mycobacterium tuberculosis isolate 591; type: functional
[14] = Cytotoxicity against human THP1 cells assessed as cell viability at 75 ug/ml after 24 hrs by MTT assay relative to control; type: cell-based; settings: THP-1 cells, read-out: Activity; how it was run: as §1
[15] = tested on: Mycobacterium tuberculosis; test: Ratio of MBC to MIC for Mycobacterium tuberculosis H37Rv; type: functional
[16] = molecular target: DNA gyrase subunit B (Escherichia coli) (UniProt P0AES6); test: Inhibition of Escherichia coli DNA gyrase-B at 0.66 to 100 uM using relaxed pUC19 DNA as substrate after 1 hr by bromophenol blue dye based agarose gel electrophoresis method
How it was run: (§2)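 E. coli DNA gyrase, 1 unit, with 0.3 µg relaxed pUC19 plasmid in 1X gyrase assay buffer. Compound added as 0.2 µL from 100 µM stock; ciprofloxacin positive control, DMSO solvent control. Incubated 37 °C for 1 h, stopped with 50% glycerol/0.25% bromophenol blue. Run on 1% agarose in 0.5X TBE pH 8.3, 16 h at 30 mA, ethidium bromide stained, UV visualised for supercoiling.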

[17] = Cytotoxicity against human THP1 cells assessed as cell viability at 4.68 ug/ml after 48 hrs by MTT assay relative to control; type: cell-based; settings: THP-1 cells, read-out: Activity; how it was run: as §1
[18] = molecular target: T1, Enoyl-[acyl-carrier-protein] reductase [NADH] (Mycobacterium tuberculosis) (UniProt P9WGR1); test: Inhibition of Mycobacterium tuberculosis H37Rv InhA expressed in Escherichia coli at 5 to 100 uM preincubated for 30 mins followed by crotonoyl-CoA substrate and NADH addition measured over 15 mins by spectrophotometric method
T1 sequence (whole entry): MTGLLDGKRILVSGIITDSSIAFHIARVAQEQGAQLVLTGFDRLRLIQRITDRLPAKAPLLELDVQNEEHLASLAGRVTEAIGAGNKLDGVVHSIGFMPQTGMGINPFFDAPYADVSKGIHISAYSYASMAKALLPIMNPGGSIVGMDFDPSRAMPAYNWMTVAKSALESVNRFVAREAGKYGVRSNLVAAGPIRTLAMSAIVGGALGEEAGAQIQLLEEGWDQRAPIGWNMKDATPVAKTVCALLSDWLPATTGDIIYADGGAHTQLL
How it was run: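 Purified recombinant InhA (Rv1484, cloned in E. coli), 2 µg, preincubated 30 min with compound at 5 µM final (DMSO ≤1 % v/v) in 100 mM sodium phosphate pH 7.5; started with 100 µM NADH and 100 µM crotonoyl-CoA; A340 followed 15 min at room temperature. Triplicate.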

DNA gyrase subunit B = DNA gyrase subunit B (Escherichia coli, UniProt P0AES6); test: Inhibition of Escherichia coli DNA gyrase-B using relaxed pUC19 DNA as substrate after 1 hr by bromophenol blue dye based agarose gel electrophoresis method; how it was run: as §2
[19] = tested on: Mycobacterium tuberculosis; test: Bactericidal activity against MDR Mycobacterium tuberculosis isolate 591 after 4 weeks by MABA; type: functional; settings: isolate 591, 672 h
THP-1 = test: Cytotoxicity against human THP1 cells assessed as growth inhibition after 24 to 48 hrs by MTT assay; type: cell-based; how it was run: as §1
[20] = Cytotoxicity against human THP1 cells assessed as cell viability at 18.72 ug/ml after 24 hrs by MTT assay relative to control; type: cell-based; settings: THP-1 cells, read-out: Activity; how it was run: as §1
[21] = Cytotoxicity against human THP1 cells assessed as cell viability at 9.36 ug/ml after 24 hrs by MTT assay relative to control; type: cell-based; settings: THP-1 cells, read-out: Activity; how it was run: as §1
[22] = Cytotoxicity against human THP1 cells assessed as cell viability at 75 ug/ml after 48 hrs by MTT assay relative to control; type: cell-based; settings: THP-1 cells, read-out: Activity; how it was run: as §1
[23] = Cytotoxicity against human THP1 cells assessed as cell viability at 37.48 ug/ml after 48 hrs by MTT assay relative to control; type: cell-based; settings: THP-1 cells, read-out: Activity; how it was run: as §1
[24] = tested on: Mycobacterium tuberculosis; test: Antimycobacterial activity against Mycobacterium tuberculosis H37Rv assessed as induction of cell wall disintegration at 0.05 uM after 30 mins by TEM analysis; type: functional, organism-based
[25] = tested on: Mycobacterium tuberculosis; test: Potency index, ratio of rifampicin MIC to compound MIC for antimycobacterial activity against MDR Mycobacterium tuberculosis isolate 591; type: functional
[26] = tested on: Mycobacterium tuberculosis; test: Antimycobacterial activity against Mycobacterium tuberculosis H37Rv assessed as induction of cell wall disintegration at 1.38 uM after 30 mins by TEM analysis; type: functional, organism-based
[27] = tested on: Mycobacterium tuberculosis; test: Potency index, ratio of isoniazid MIC to compound MIC for antimycobacterial activity against MDR Mycobacterium tuberculosis isolate 591; type: functional
[28] = tested on: Mycobacterium tuberculosis; test: Potency index, ratio of ethambutol MIC to compound MIC for antimycobacterial activity against MDR Mycobacterium tuberculosis isolate 591; type: functional
[29] = tested on: Mycobacterium tuberculosis; test: Potency index, ratio of streptomycin MIC to compound MIC for antimycobacterial activity against MDR Mycobacterium tuberculosis isolate 591; type: functional
[30] = tested on: Mycobacterium tuberculosis; test: Antimycobacterial activity against Mycobacterium tuberculosis H37Rv assessed as cells with vacuole formation at 1.38 uM after 30 mins by TEM analysis; type: functional, organism-based

Compound | MIC [1] | viability at 24 h, 150 ug/ml [2] | viability at 24 h, 37.48 ug/ml [4] | viability at 48 h, 9.36 ug/ml [5] | viability at 48 h, 150 ug/ml [6] | selectivity ratio [7] | MBC [8] | viability at 24 h, 4.68 ug/ml [9] | viability at 48 h, 18.72 ug/ml [10] | MIC [11] | Ratio [13] | viability at 24 h, 75 ug/ml [14] | Ratio [15] | inhibition [16] | viability at 48 h, 4.68 ug/ml [17] | IC50 (THP-1) | viability at 24 h, 18.72 ug/ml [20] | viability at 24 h, 9.36 ug/ml [21] | viability at 48 h, 75 ug/ml [22] | viability at 48 h, 37.48 ug/ml [23] | further results
Cc1cc(=O)oc2cc(-c3cn([C@@H]4O[C@H](CO)[C@@H](O)[C@H]4O)nn3)ccc12 | 16.6 µM (≈ 5.97 µg/mL) | 84% | 99% | 90% | 60% | 25 | 16.7 µM (≈ 6 µg/mL) | 100% | 87% | 22.2 µM (≈ 7.98 µg/mL) | 1 | 96% | 1 | Active | 96% | > 417 µM | 99% | 100% | 64% | 77% | Activity [3]: Active; Activity [12]: Active; inhibition [18]: Active; IC50 (DNA gyrase subunit B): 3.2 µM; MBC [19]: 22.2 µM (≈ 7.98 µg/mL)
NNC(=O)c1ccncc1 [ISONIAZID] | 0.2 µM (≈ 0.0274 µg/mL) | 48% | 68% | 74% | 40% | 2740 | 0.3 µM (≈ 0.0411 µg/mL) | 90% | 67% | 2190 µM (≈ 300 µg/mL) |  | 50% | 1.6 |  | 84% | 547 µM | 83% | 85% | 41% | 57% | Activity [24]: Active
Cc1cc(=O)oc2cc(OCc3cn([C@@H]4O[C@H](CO)[C@@H](O)[C@H]4O)nn3)ccc12 | 5.1 µM (≈ 1.99 µg/mL) | 84% | 100% | 94% | 60% | 75.4 | 6.4 µM (≈ 2.49 µg/mL) | 100% | 84% | 10.3 µM (≈ 4.01 µg/mL) | 1.13 | 97% | 1.25 | Active | 95% | > 385 µM | 100% | 100% | 68% | 74% | Ratio [25]: 7 - 420; Activity [26]: Active; Ratio [27]: 7 - 420; Ratio [28]: 7 - 420; Ratio [29]: 7 - 420; Activity [30]: Active; inhibition [18]: Active; IC50 (DNA gyrase subunit B): 0.8 µM; MBC [19]: 11.5 µM (≈ 4.48 µg/mL)
